Experimental data: ChEMBL document CHEMBL3576860 (ACS Med Chem Lett, 2015)
Active and inactive are the calls of the source. The rule behind the calls is not given here.

What was measured:
[1] = target: Neuronal acetylcholine receptor; alpha4/beta4 (Rattus norvegicus, UniProt P09483+P12392); test: Displacement of [3H]epibatidine from rat alpha4beta4 nAChR transfected in HEK293 cell membrane; format: cell membranes
[2] = target: Neuronal acetylcholine receptor; alpha3/beta4 (Rattus norvegicus, UniProt P04757+P12392); test: Displacement of [3H]epibatidine from rat alpha3beta4 nAChR transfected in HEK293 cell membrane; format: cell membranes
[3] = target: T1, Neuronal acetylcholine receptor; alpha4/beta2 (Rattus norvegicus, UniProt P09483+P12390); test: Displacement of [3H]epibatidine from rat alpha4beta2 nAChR transfected in HEK293 cell membrane; format: cell membranes
How it was run: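 Rat α4β2, α4β4 or α3β4 subtypes; competition binding against [3H]epibatidine; Ki values; means of 3–5 independent experiments, each run in duplicate.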

[4] = target: Neuronal acetylcholine receptor subunit alpha-7 (Rattus norvegicus, UniProt Q05941); test: Displacement of [3H]MLA from rat alpha7 nAChR transfected in tsA201 cell membrane; format: cell membranes
[5] = target: T1, Neuronal acetylcholine receptor; alpha4/beta2; test: Antagonist activity at rat alpha4beta2 nAChR expressed in HEK293T cells by FLIPR assay; format: cell-based, HEK-293T
How it was run: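 Fluorescence-based FLIPR membrane potential read-out of receptor function; antagonist mode gives an IC50.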

[6] = target: Neuronal acetylcholine receptor; alpha3/beta4 (Rattus norvegicus) (UniProt P04757+P12392); test: Agonist activity at rat alpha3beta4 nAChR expressed in HEK293T cells by FLIPR assay; format: cell-based; details: HEK-293T
[7] = target: T1, Neuronal acetylcholine receptor; alpha4/beta2; test: Inhibition of rat (alpha4)2(beta2)3 nAChR expressed in Xenopus laevis oocytes assessed as inhibition of 100 uM ACh-induced current by two electrode-electrophysiology method; format: cell-based
How it was run: (§1)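 Xenopus oocytes injected with α4 and β2 mRNA at ratio 10:1 for (α4)3(β2)2 or 1:10 for (α4)2(β2)3. Peak currents evoked by fixed ACh (1 mM for 10:1, 100 μM for 1:10) are measured with increasing compound concentrations. Concentration–inhibition curves give IC50, with Ki also reported.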

[8] = target: T2, Neuronal acetylcholine receptor; alpha4/beta2 (Rattus norvegicus) (UniProt P09483+P12390); test: Inhibition of rat alpha4beta2 nAChR expressed in Xenopus laevis oocytes assessed as baseline current at 100 uM by two electrode-electrophysiology method; format: cell-based
How it was run: (§2)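 α4β2-expressing oocytes: compound at 100 μM applied alone to monitor baseline current, then coapplied with 30 μM ACh to assess the ACh-evoked current.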

[9] = target: T2, Neuronal acetylcholine receptor; alpha4/beta2 (Rattus norvegicus); test: Inhibition of rat alpha4beta2 nAChR expressed in Xenopus laevis oocytes assessed as inhibition of 30 uM ACh-induced current at 100 uM by two electrode-electrophysiology method; format: cell-based; how it was run: as §2
[10] = target: T1, Neuronal acetylcholine receptor; alpha4/beta2; test: Inhibition of rat (alpha4)3(beta2)2 nAChR expressed in Xenopus laevis oocytes assessed as inhibition of 1 mM ACh-induced current by two electrode-electrophysiology method; format: cell-based; how it was run: as §1
Mus musculus = test: Antidepressant activity in mouse assessed as total swim distance at 1 to 10 mg/kg, sc by forced swimming test; format: functional, organism-based
How it was run: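 Mouse forced swim test; subcutaneous doses of 1, 3 and 10 mg/kg; swimming scored.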

Chain of Neuronal acetylcholine receptor subunit alpha-7 (Q05941 whole entry): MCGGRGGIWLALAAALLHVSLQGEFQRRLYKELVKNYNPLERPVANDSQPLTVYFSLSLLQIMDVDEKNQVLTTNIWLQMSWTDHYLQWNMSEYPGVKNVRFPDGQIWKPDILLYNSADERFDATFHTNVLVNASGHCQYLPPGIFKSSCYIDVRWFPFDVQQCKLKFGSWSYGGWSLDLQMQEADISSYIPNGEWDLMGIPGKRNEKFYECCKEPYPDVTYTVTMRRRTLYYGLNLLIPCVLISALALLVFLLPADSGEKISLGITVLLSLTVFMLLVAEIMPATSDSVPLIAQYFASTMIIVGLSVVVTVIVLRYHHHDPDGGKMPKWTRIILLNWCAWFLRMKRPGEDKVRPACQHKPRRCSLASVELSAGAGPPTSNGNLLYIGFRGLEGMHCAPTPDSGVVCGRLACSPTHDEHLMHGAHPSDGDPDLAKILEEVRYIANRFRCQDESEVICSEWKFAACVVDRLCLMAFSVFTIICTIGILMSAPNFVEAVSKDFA
Chain of Neuronal acetylcholine receptor; alpha3/beta4 (P04757 whole entry): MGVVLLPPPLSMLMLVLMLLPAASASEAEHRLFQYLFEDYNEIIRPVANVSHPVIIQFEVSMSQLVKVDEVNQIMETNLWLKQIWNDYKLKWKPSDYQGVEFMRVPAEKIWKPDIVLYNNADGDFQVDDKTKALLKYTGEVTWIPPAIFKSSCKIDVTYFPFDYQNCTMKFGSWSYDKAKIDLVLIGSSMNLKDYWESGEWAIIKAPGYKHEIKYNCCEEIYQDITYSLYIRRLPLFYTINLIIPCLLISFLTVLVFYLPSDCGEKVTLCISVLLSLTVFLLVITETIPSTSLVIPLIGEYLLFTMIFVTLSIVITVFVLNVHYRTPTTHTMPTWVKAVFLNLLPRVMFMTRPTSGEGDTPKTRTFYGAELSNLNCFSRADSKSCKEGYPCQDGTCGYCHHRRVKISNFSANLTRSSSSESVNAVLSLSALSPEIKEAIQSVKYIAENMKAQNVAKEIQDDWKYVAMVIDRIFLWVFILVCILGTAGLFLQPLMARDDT
Chain of Neuronal acetylcholine receptor; alpha3/beta4 (P12392 whole entry): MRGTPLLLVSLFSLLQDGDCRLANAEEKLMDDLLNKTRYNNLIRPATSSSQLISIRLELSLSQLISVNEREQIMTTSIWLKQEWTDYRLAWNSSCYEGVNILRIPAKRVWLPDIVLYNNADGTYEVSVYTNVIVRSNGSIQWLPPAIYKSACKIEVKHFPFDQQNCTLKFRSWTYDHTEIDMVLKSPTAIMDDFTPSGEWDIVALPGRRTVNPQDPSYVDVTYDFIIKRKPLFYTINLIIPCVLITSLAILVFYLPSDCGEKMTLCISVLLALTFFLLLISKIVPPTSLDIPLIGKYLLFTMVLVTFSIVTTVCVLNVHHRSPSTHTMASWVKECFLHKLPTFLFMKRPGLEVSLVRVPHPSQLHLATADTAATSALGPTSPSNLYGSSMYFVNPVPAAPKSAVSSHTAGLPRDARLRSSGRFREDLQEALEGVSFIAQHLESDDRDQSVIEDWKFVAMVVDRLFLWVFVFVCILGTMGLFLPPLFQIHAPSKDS
T1 sequence (P09483 whole entry): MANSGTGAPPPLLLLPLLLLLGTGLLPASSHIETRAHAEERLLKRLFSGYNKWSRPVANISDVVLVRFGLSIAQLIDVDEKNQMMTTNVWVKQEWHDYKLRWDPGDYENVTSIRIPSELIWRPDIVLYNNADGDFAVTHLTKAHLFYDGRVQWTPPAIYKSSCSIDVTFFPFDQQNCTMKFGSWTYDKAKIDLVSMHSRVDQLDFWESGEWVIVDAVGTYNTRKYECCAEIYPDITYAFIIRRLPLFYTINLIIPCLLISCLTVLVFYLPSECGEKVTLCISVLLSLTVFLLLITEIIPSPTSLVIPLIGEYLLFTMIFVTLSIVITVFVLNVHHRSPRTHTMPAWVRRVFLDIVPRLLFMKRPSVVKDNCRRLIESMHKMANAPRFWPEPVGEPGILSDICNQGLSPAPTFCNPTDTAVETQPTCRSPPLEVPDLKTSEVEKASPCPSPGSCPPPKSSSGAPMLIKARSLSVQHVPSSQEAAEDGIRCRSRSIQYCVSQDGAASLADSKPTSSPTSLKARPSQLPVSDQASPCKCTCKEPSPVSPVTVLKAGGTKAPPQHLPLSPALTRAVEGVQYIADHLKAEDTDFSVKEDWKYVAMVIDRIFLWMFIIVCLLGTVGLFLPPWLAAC
T1 sequence (P12390 whole entry): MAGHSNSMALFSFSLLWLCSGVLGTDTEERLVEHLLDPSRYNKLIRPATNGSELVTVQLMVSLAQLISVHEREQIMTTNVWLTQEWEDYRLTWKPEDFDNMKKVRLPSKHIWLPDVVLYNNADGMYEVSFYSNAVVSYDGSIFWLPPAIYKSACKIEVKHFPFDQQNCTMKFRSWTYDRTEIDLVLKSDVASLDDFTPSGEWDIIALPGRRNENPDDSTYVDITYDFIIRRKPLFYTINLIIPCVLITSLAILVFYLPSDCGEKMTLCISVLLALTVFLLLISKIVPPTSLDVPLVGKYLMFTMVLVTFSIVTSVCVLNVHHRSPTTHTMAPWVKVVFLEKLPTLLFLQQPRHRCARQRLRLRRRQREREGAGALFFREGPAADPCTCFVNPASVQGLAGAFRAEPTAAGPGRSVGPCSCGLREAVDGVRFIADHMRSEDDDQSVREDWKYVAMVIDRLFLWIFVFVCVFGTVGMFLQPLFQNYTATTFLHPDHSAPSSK
Chain of Neuronal acetylcholine receptor; alpha4/beta4 (P09483 whole entry): as the sequence (P09483 whole entry) above
Chain of Neuronal acetylcholine receptor; alpha4/beta4 (P12392 whole entry): as the sequence (P12392 whole entry) above

Structure (SMILES) | Ki [1] [µM] | Ki [2] [µM] | Ki [3] [µM] | Ki [4] [µM] | IC50 [5] [µM] | Activity [6] | IC50 [7] [µM] | Ki [7] [µM] | inhibition [8] | inhibition [9] | IC50 [10] [µM] | Ki [10] [µM] | Activity (Mus musculus)
c1cc2c(cn1)CCN1CCCC21 (racemic) | 100 | 100 | 13 | – | – | – | – | – | – | – | – | – | –
c1cc2c(cn1)[C@@H]1CCCN1CC2 | 100 | 100 | 3.4 | > 300 | – | – | – | – | – | – | – | – | –
c1cc2c(cn1)C1CCCN1CC2 (racemic) | 7.2 | 100 | 0.071 | 500 | 0.12 | inactive | – | – | – | – | – | – | –
c1cc2c(cn1)[C@H]1CCCN1CC2 | 3.7 | 50 | – | 300 | – | – | 87 | 0.34 | inactive | Active | 135 | 15 | inactive
